Reference: ChEMBL document CHEMBL1141482, “Selective, high affinity A(2B) adenosine receptor antagonists: N-1 monosubstituted 8-(pyrazol-4-yl)xanthines” (Bioorg Med Chem Lett, 2008)

Tests used:
Adenosine receptor A2b = target: T1, Adenosine receptor A2b (Homo sapiens, UniProt P29275); test: Displacement of [3H]-ZM241385 from human A2B receptor expressed in HEK293 cell membranes
T1 sequence (P29275 whole entry): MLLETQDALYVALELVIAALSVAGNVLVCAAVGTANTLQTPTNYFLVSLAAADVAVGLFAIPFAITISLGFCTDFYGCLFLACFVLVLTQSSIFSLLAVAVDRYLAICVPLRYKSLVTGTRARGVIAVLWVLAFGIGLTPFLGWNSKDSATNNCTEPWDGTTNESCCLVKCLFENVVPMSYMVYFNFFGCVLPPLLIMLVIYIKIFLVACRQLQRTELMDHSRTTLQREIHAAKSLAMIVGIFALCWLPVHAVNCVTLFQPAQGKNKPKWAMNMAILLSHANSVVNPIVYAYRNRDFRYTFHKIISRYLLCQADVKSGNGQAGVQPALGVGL
Procedure, shortened: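 Membranes from HEK cells expressing A2B; binding sites labeled with 3H-ZM241385 at 14 nM and displaced competitively.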

Adenosine receptor A1 = target: T2, Adenosine receptor A1 (Homo sapiens, UniProt P30542); test: Displacement of [3H]-CPX from human A1 receptor expressed in CHO cell membranes
T2 sequence (P30542 whole entry): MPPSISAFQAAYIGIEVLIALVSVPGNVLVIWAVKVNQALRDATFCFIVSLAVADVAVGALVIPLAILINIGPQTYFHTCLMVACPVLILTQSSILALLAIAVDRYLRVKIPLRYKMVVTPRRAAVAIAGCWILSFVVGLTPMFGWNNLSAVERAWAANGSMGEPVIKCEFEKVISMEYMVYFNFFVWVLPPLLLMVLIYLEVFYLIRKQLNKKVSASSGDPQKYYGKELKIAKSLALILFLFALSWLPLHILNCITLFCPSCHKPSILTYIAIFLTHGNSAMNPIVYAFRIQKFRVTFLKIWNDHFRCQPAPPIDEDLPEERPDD
Procedure, shortened: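 Competitive binding on membranes prepared from A1-expressing CHO cells, radioligand 3H-CPX at 0.5 nM.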

Adenosine receptor A2a = Adenosine receptor A2a (Homo sapiens, UniProt P29274); test: Displacement of [3H]ZM241385 from human A2A receptor expressed in HEK293 cell membranes
Adenosine receptor A2a, sequence (P29274 whole entry): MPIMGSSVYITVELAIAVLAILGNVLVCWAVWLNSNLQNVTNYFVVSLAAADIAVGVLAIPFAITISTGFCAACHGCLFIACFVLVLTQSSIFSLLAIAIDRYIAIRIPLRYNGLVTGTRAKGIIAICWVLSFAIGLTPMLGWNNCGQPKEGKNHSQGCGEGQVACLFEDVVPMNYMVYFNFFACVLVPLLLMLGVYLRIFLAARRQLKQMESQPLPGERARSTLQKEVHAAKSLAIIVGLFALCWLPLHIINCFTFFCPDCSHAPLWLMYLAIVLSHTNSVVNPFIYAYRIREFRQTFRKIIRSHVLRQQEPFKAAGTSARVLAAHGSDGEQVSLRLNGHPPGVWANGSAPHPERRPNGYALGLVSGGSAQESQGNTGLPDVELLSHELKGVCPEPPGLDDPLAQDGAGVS
Procedure, shortened: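 A2A affinity by competition with 3H-ZM241385 (2 nM) for binding sites in membranes from HEK-A2A cells.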

Adenosine receptor A3 = target: T3, Adenosine receptor A3 (Homo sapiens, UniProt P0DMS8); test: Displacement of [125I]-AB-MECA from human A3 receptor expressed in CHO cells; type: cell-based
T3 sequence (P0DMS8 whole entry): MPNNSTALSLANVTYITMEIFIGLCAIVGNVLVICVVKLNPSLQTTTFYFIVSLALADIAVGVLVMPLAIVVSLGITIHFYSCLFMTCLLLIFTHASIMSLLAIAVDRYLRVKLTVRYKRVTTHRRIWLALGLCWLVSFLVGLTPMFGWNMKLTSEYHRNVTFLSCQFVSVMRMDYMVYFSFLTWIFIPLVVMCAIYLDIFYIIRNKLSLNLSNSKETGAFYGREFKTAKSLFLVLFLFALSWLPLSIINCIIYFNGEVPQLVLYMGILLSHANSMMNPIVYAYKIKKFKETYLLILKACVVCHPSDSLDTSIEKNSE
Procedure, shortened: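 A3 binding: competition for sites labeled by 125I-AB-MECA using CHO cells expressing the A3 receptor.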

Homo sapiens [1] = organism: Homo sapiens; test: Selectivity for human A2B receptor over human A1 receptor
Homo sapiens [2] = organism: Homo sapiens; test: Selectivity for human A2B receptor over human A2A receptor
Homo sapiens [3] = organism: Homo sapiens; test: Selectivity for human A2B receptor over human A3 receptor

Compound | Ki (Adenosine receptor A2b) | Ki (Adenosine receptor A1) | Ki (Adenosine receptor A2a) | Ki (Adenosine receptor A3) | Ratio Ki (Homo sapiens [1]) | Ratio Ki (Homo sapiens [2]) | Ratio Ki (Homo sapiens [3])
CCCn1c(=O)c2[nH]c(-c3cnn(Cc4cccc(C(F)(F)F)c4)c3)nc2n(CCC)c1=O | – | 160 nM | – | 140 nM | 12 | 27 | 10
CCCCn1c(=O)[nH]c2nc(-c3cnn(Cc4noc(-c5ccc(Cl)cc5)n4)c3)[nH]c2c1=O | 23 nM | > 6000 nM | > 5000 nM | > 9000 nM | > 260 | > 210 | > 400
CCn1c(=O)[nH]c2nc(-c3cnn(Cc4cccc(F)c4)c3)[nH]c2c1=O | 73 nM | > 6000 nM | > 5000 nM | 2120 nM | > 80 | > 70 | 30
CCCn1c(=O)c2[nH]c(-c3cnn(Cc4noc(-c5ccccc5)n4)c3)nc2n(CCC)c1=O | – | – | – | – | 50 | 85 | 30
CCCn1c(=O)c2[nH]c(-c3cnn(Cc4cccc(F)c4)c3)nc2n(CCC)c1=O | – | – | – | 58 nM | 13 | 18 | 4
CC(C)Cn1c(=O)[nH]c2nc(-c3cnn(Cc4cccc(F)c4)c3)[nH]c2c1=O | 24 nM | > 6000 nM | > 5000 nM | 1600 nM | > 250 | > 200 | 70
CCn1c(=O)[nH]c2nc(-c3cnn(Cc4ccccc4)c3)[nH]c2c1=O | 37 nM | 5600 nM | 3800 nM | 1500 nM | 150 | 100 | 40
O=c1[nH]c(=O)n(Cc2ccccc2)c2nc(-c3cnn(Cc4ccccc4)c3)[nH]c12 | > 6000 nM | – | – | – | – | – | –
CCCn1c(=O)[nH]c2nc(-c3cnn(Cc4noc(-c5ccc(Cl)cc5)n4)c3)[nH]c2c1=O | 7 nM | > 6000 nM | > 5000 nM | > 9000 nM | > 850 | > 700 | > 1280
CCCn1c(=O)[nH]c(=O)c2[nH]c(-c3cnn(Cc4ccccc4)c3)nc21 | > 6000 nM | – | – | – | – | – | –
O=c1[nH]c2nc(-c3cnn(Cc4noc(-c5ccc(Cl)cc5)n4)c3)[nH]c2c(=O)n1CC1CC1 | 48 nM | > 6000 nM | > 5000 nM | > 9000 nM | > 120 | > 100 | > 190
Cn1c(=O)[nH]c(=O)c2[nH]c(-c3cnn(Cc4ccccc4)c3)nc21 | > 6000 nM | – | – | – | – | – | –
CCCn1c(=O)c2[nH]c(-c3cnn(Cc4cc(-c5ccccc5)on4)c3)nc2n(CCC)c1=O | – | – | – | – | 110 | 30 | 130
CCCCn1c(=O)[nH]c2nc(-c3cnn(Cc4ccccc4)c3)[nH]c2c1=O | 34 nM | 5100 nM | 3400 nM | 110 nM | 150 | 100 | 3
CCCn1c(=O)[nH]c2nc(-c3cnn(Cc4cc(-c5ccc(Cl)cc5)on4)c3)[nH]c2c1=O | 170 nM | > 6000 nM | > 5000 nM | – | > 30 | > 30 | –
O=c1[nH]c2nc(-c3cnn(Cc4ccccc4)c3)[nH]c2c(=O)n1Cc1ccccc1 | > 6000 nM | – | – | – | – | – | –
CCCn1c(=O)c2[nH]c(-c3cnn(Cc4ccccc4)c3)nc2n(CCC)c1=O | – | – | – | – | 7 | 26 | 16
CCCCn1c(=O)[nH]c2nc(-c3cnn(Cc4cccc(C(F)(F)F)c4)c3)[nH]c2c1=O | 30 nM | > 6000 nM | > 5000 nM | > 9000 nM | > 200 | > 170 | > 300
CC(C)Cn1c(=O)[nH]c2nc(-c3cnn(Cc4cccc(C(F)(F)F)c4)c3)[nH]c2c1=O | 28 nM | > 6000 nM | > 5000 nM | > 9000 nM | > 210 | > 180 | > 320
CC(C)Cn1c(=O)[nH]c(=O)c2[nH]c(-c3cnn(Cc4ccccc4)c3)nc21 | > 6000 nM | – | – | – | – | – | –
CCCCn1c(=O)[nH]c(=O)c2[nH]c(-c3cnn(Cc4ccccc4)c3)nc21 | > 6000 nM | – | – | – | – | – | –
CCn1c(=O)[nH]c(=O)c2[nH]c(-c3cnn(Cc4ccccc4)c3)nc21 | > 6000 nM | – | – | – | – | – | –

The remaining lines, values ahead:

Ki (Adenosine receptor A2b) | Ki (Adenosine receptor A1) | Ki (Adenosine receptor A2a) | Ki (Adenosine receptor A3) | Ratio Ki (Homo sapiens [1]) | Ratio Ki (Homo sapiens [2]) | Ratio Ki (Homo sapiens [3]) | Compound
18 nM | 4200 nM | > 5000 nM | 270 nM | 230 | > 280 | 15 | CCCCn1c(=O)[nH]c2nc(-c3cnn(Cc4cccc(F)c4)c3)[nH]c2c1=O
15 nM | 1400 nM | > 5000 nM | > 9000 nM | 90 | > 300 | > 600 | CCCn1c(=O)[nH]c2nc(-c3cnn(Cc4noc(-c5ccc(C(F)(F)F)cc5)n4)c3)[nH]c2c1=O
8 nM | > 6000 nM | > 5000 nM | 700 nM | > 750 | > 620 | 80 | CCCn1c(=O)[nH]c2nc(-c3cnn(Cc4cccc(C(F)(F)F)c4)c3)[nH]c2c1=O
6 nM | > 6000 nM | > 5000 nM | > 9000 nM | > 1000 | > 830 | > 1500 | CCn1c(=O)[nH]c2nc(-c3cnn(Cc4cccc(C(F)(F)F)c4)c3)[nH]c2c1=O
14 nM | > 6000 nM | > 5000 nM | > 9000 nM | > 400 | > 350 | > 650 | CC(C)Cn1c(=O)[nH]c2nc(-c3cnn(Cc4noc(-c5ccc(C(F)(F)F)cc5)n4)c3)[nH]c2c1=O
15 nM | > 6000 nM | > 5000 nM | > 9000 nM | > 400 | > 300 | > 600 | O=c1[nH]c2nc(-c3cnn(Cc4cc(-c5ccc(C(F)(F)F)cc5)on4)c3)[nH]c2c(=O)n1CC1CC1
5 nM | 210 nM | 100 nM | – | 42 | 20 | – | O=c1[nH]c2nc(-c3cnn(Cc4cccc(F)c4)c3)[nH]c2c(=O)n1CC1CC1
13 nM | > 6000 nM | > 5000 nM | > 9000 nM | > 460 | > 380 | > 700 | O=c1[nH]c2nc(-c3cnn(Cc4noc(-c5ccc(C(F)(F)F)cc5)n4)c3)[nH]c2c(=O)n1CC1CC1
22 nM | > 6000 nM | > 5000 nM | > 9000 nM | > 270 | > 230 | > 400 | CCCn1c(=O)[nH]c2nc(-c3cnn(Cc4cc(-c5ccccc5)on4)c3)[nH]c2c1=O
13 nM | 1600 nM | > 5000 nM | 120 nM | 120 | > 380 | 10 | CCCn1c(=O)[nH]c2nc(-c3cnn(Cc4ccccc4)c3)[nH]c2c1=O
3 nM | > 6000 nM | > 5000 nM | 1000 nM | > 2000 | > 1600 | 300 | O=c1[nH]c2nc(-c3cnn(Cc4cccc(C(F)(F)F)c4)c3)[nH]c2c(=O)n1CC1CC1
13 nM | > 6000 nM | > 5000 nM | 1100 nM | > 460 | > 380 | 90 | CC(C)Cn1c(=O)[nH]c2nc(-c3cnn(Cc4ccccc4)c3)[nH]c2c1=O
12 nM | > 6000 nM | > 5000 nM | > 9000 nM | > 500 | > 410 | > 750 | CC(C)Cn1c(=O)[nH]c2nc(-c3cnn(Cc4cc(-c5ccccc5)on4)c3)[nH]c2c1=O
6 nM | 3290 nM | 2760 nM | 180 nM | 550 | 460 | 30 | O=c1[nH]c2nc(-c3cnn(Cc4ccccc4)c3)[nH]c2c(=O)n1CC1CC1
11 nM | 1800 nM | 1730 nM | 160 nM | 160 | 160 | 15 | CCCn1c(=O)[nH]c2nc(-c3cnn(Cc4cccc(F)c4)c3)[nH]c2c1=O
